Assay outcomes deposited in PubChem BioAssay by Johns Hopkins Ion Channel Center.
TRPC4 PAM = positive allosteric modulators of TRPC4, primary screen, cell-based, mouse TRPC4beta, HEK293 mu-opioid, Fluo-4 calcium; Short transient receptor potential channel 4 (Mus musculus), Q9QUQ5; DAMGO EC20, Fluo-4 Ca2+ flux; hits give high values; B-score at 10 µM; 0.42% of 310,000 active; AID 2227, 2009;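 active means B-score of calcium response area above 5 SD of library B-scores, with initial fluorescence ratio within 5 SD of library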
Kir21 inh = inhibitors of mouse Kir2.1 inward-rectifier potassium channel | HEK293-Kir2.1, FluxOR thallium flux fluorescence; hits give low values | B-score at 10 µM | 0.85% of 310,000 active;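 active means fluorescence ratio B-score at or below minus 3 SD of library scores, with starting-brightness B-score within 2 SD, cut at about -4.2 in these data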;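 further: channel flux triggered by added potassium and thallium sulfate stimulus; B-score of peak minus minimum fluorescence over baseline after thallium stimulus; more negative B-score means stronger Kir2.1 block with less thallium influx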
Target sequence (P35561 whole entry, looked up): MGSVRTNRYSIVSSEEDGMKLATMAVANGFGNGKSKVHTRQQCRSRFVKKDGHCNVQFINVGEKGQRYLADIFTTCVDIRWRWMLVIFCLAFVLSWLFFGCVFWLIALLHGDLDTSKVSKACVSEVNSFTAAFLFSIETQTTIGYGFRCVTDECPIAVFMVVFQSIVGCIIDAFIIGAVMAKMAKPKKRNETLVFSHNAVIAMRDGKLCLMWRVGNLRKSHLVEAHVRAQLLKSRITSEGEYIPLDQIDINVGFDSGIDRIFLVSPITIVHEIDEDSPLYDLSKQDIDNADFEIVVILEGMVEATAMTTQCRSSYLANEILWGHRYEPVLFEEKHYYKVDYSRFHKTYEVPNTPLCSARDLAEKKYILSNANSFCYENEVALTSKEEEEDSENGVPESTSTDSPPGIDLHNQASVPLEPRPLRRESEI
TRPC6 inh = mouse TRPC6 channel inhibitors, primary screen, cell-based, HEK293, membrane potential dye; ACh-evoked depolarization; hits give low values; B-score at 10 µM; 1.1% of 310,000 active; AID 2553, 2010; Short transient receptor potential channel 6 (Mus musculus), Q61143;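 active means B-score under library mean minus 3 SD, initial fluorescence not abnormally high, positive integrated signal ratio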;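 further: B-score derived from integrated fluorescence ratio over the kinetic read; more negative B-score means stronger inhibition of depolarization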
TRPC4 agonist = activators of mouse TRPC4 channel, primary screen, Fluo4 calcium, HEK293 TRPC4beta/mu-opioid cells; B-score at 10 µM; Fluo4 calcium fluorescence; hits give high values; 0.49% of 310,000 active;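 active means B-score above 5 SD of library B-scores, and initial fluorescence ratio not above library mean plus 5 SD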;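 further: positive B-score marks a calcium rise read as TRPC4 activation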
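Incubation: 45 min room-temperature Fluo4 loading, 110 s read / System: HEK293 cells stably co-expressing mouse TRPC4beta and mu-opioid receptor / Signal: Fluo4 fluorescence, kinetic / Control set: buffer (low) and maximal DAMGO (high) / Measure: integrated baseline-normalised fluorescence ratio, converted to per-well B score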
TRPC6 activator = mouse TRPC6 channel activators, primary screen, cell-based, HEK293, membrane potential dye | Short transient receptor potential channel 6 (Mus musculus), Q61143 | HEK293-TRPC6 membrane potential dye fluorescence; hits give high values | B-score at 10 µM | 0.13% of 310,000 active | AID 2550, 2010;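 active means B-score of the integrated fluorescence ratio above library mean plus 3 SD, and starting fluorescence ratio within library mean plus 5 SD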;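 further: higher score means more depolarization so channel activation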
TRPC4 block = inhibitors of mouse TRPC4 channel, primary screen, Fluo4 calcium, HEK293 TRPC4beta/mu-opioid cells; 0.39% of 300,000 active; B-score at 10 µM; AID 2247, 2010; DAMGO-evoked Fluo4 calcium flux; hits give low values; Short transient receptor potential channel 4 (Mus musculus), Q9QUQ5;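 active means B-score over 3 SD under the library average, no early fluorescence shift, positive overall ratio signal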
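Signal: kinetic Fluo4 fluorescence imaging of calcium influx. Material: stable TRPC4beta/mu-opioid receptor HEK293 cells. Probe or stimulus: DAMGO in two steps, submaximal then maximal.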
TRPC4 spec 2 = second check of whether TRPC6 inhibitors also affect mouse TRPC4; 42% of 920 active; HEK293 TRPC4/MOR, membrane potential dye fluorescence; channel activated by saturating DAMGO dose; inhibition, % at 10 µM; shares compounds with TRPC6 inh;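 active means compounds whose fluorescence signal differed from control wells by over 3 SD, either direction, in both duplicate plates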
TRPC4 spec = mouse TRPC4 modulation by TRPC6 hits, confirmation, selectivity assay for TRPC6 inhibitor project, cell-based, HEK293 TRPC4/mu-opioid, membrane potential dye. membrane potential fluorescence. 61% of 920 active. activity change, negative = inhibition, % at 10 µM. shares compounds with TRPC6 inh;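 active means rise or fall in signal beyond 3 SD of buffer-only wells in both replicate plates, either sign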;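 further: integrated kinetic ratio of fluorescence range over baseline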
HEK293 MPD ctr 2-1 = nonspecific membrane potential effects, parental HEK293, confirmation, counter-screen for TRPC6 inhibitor project, cell-based, second counter screen | 31% of 920 active | parental HEK293 membrane potential dye fluorescence; maximal acetylcholine challenge after compound addition | shares compounds with TRPC6 inh | signal change vs control, % at 10 µM;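 active means membrane potential signal moving either way by over 3 SD of the maximum-effect control, in both duplicate plates, meaning non-specific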
HEK293 MPD ctr-1 = membrane potential modulation in parental HEK293, confirmation, counter-screen for TRPC6 inhibitor project, cell-based | 60% of 920 active | AID 2780, 2010 | shares compounds with TRPC6 inh | parental HEK293 membrane potential dye fluorescence | membrane potential signal change, % at 10 µM;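 active means membrane potential signal shifting up or down by more than 3 SD of buffer-only wells, on both duplicate plates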
HEK293 MPD ctr-2 = parental HEK293 membrane potential modulation, confirmation, counter-screen for TRPC6 modulator project, cell-based; shares compounds with TRPC6 inh; membrane potential dye fluorescence; membrane potential signal change, % at 10 µM; 51% of 2,400 active; AID 488924, 2010;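 active means membrane potential signal moves up or down beyond 5 SD from buffer-only wells, on both duplicate plates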
HEK293 MPD ctr 2-2 = second check of TRPC6 modulator effects in parental HEK293 cells; shares compounds with TRPC6 inh; membrane potential dye fluorescence; after compound, maximal acetylcholine stimulation; inhibition, % at 10 µM; 14% of 2,400 active; AID 488926;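 active means membrane potential signal drops by more than 5 SD from the mean control signal, in both duplicate plates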
TRPC4 ctr mod = TRPC4 modulation by TRPC6 hit compounds, confirmation, selectivity assay for TRPC6 modulator project, cell-based, HEK293 TRPC4/mu-opioid, membrane potential dye, mouse. shares compounds with TRPC6 inh. membrane potential fluorescence. percent change from control (negative = decrease, positive = increase), % at 10 µM. 69% of 2,400 active. AID 488927, 2010;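 active means membrane potential signal moved up or down beyond 5 SD of buffer control wells, in both duplicate plates, actives on both sides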
TRPC4 ctr inh 2 = mouse TRPC4 off-target activity of TRPC6 modulators, second screen; shares compounds with TRPC6 inh; HEK293 TRPC4/mu-opioid, membrane potential dye fluorescence; stimulated with maximal-effect DAMGO; inhibition, % at 10 µM; 55% of 2,400 active; AID 488928;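 active means drop in membrane potential signal beyond 5 SD of the control wells in both duplicate plates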;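 further: TRPC4 counter screen for TRPC6 hits run under conditions tuned for TRPC6 not TRPC4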
TRPC6 block conf = mouse TRPC6 channel inhibitors, confirmation, HEK293 cells, membrane potential dye, duplicate; shares compounds with TRPC6 inh; ACh-evoked depolarization; 43% of 3,300 active; inhibition, % at 10 µM;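 active means fluorescence ratio falls more than 5 SD below the full-stimulation control mean, in both duplicate runs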;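 further: integrated fluorescence ratio of peak minus minimum over baseline after agonist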
TRPC6 act conf = mouse TRPC6 channel activators, confirmation, HEK293 cells, membrane potential dye, duplicate | activation, % at 10 µM | 11% of 2,800 active | shares compounds with TRPC6 inh | HEK293-TRPC6 membrane potential dye fluorescence, FDSS;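 active means ratio signal rise beyond 5 SD above unstimulated control wells' mean, seen in both duplicate runs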
Each line names hits and unclear results; the compound was inactive in the other large screens (follow-up assays come after a bar, where shown). Hits are enriched below; roughly 2.9% of the tested compounds scored in any of these assays.

CCOC(=O)c1c(CN2CCOCC2)n(-c2ccccc2)c2cc(Br)c(O)c(CN(C)C)c12	none
c1cnc2c(C3NCCc4c3[nH]c3ccccc43)cccc2c1 (stereo unspecified)	TRPC6 inh -6.6 | HEK293 MPD ctr-2 inactive | HEK293 MPD ctr 2-2 inactive | TRPC4 ctr mod inactive | TRPC4 ctr inh 2 72% | TRPC6 block conf 50% | TRPC6 act conf inactive
O=C(Cn1c(=O)cnc2ccccc21)N1CCN(S(=O)(=O)c2cccc([N+](=O)[O-])c2)CC1	none
Cc1cccn2c(=O)c(C(=O)NCCCN3CC(C)CC(C)C3)c(O)nc12 (stereo unspecified)	TRPC6 inh -5.1, TRPC4 agonist 73 | HEK293 MPD ctr-2 -140% | HEK293 MPD ctr 2-2 inactive | TRPC4 ctr mod inactive | TRPC4 ctr inh 2 inactive | TRPC6 block conf inactive | TRPC6 act conf inactive
Cc1ccc(O)c(Nc2c3ccccc3nc3ccccc23)c1	TRPC6 inh -5.6 | HEK293 MPD ctr-2 -92% | HEK293 MPD ctr 2-2 inactive | TRPC4 ctr mod -18% | TRPC4 ctr inh 2 60% | TRPC6 block conf inactive | TRPC6 act conf inactive
CN(CCc1ccccn1)C(=O)Nc1ccc(C(C)(C)C)cc1	none
